Experiments:
[1] = target: Tyrosine-protein kinase SYK (Homo sapiens) (UniProt P43405); experiment: Inhibition of SYK at 1 uM in presence of 10 uM ATP by Select Screen kinase assay relative to untreated control
In short: (§1)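 Commercial SelectScreen profiling panel of 220 purified kinases. Each kinase was tested at a single inhibitor concentration of 1 μM, and activity was expressed as percent inhibition.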

[2] = target: T1, Tyrosine-protein kinase ZAP-70 (Homo sapiens) (UniProt P43403); experiment: Inhibition of ZAP70 at 1 uM in presence of 10 uM ATP by Select Screen kinase assay relative to untreated control; in short: as §1
T1 sequence (whole entry): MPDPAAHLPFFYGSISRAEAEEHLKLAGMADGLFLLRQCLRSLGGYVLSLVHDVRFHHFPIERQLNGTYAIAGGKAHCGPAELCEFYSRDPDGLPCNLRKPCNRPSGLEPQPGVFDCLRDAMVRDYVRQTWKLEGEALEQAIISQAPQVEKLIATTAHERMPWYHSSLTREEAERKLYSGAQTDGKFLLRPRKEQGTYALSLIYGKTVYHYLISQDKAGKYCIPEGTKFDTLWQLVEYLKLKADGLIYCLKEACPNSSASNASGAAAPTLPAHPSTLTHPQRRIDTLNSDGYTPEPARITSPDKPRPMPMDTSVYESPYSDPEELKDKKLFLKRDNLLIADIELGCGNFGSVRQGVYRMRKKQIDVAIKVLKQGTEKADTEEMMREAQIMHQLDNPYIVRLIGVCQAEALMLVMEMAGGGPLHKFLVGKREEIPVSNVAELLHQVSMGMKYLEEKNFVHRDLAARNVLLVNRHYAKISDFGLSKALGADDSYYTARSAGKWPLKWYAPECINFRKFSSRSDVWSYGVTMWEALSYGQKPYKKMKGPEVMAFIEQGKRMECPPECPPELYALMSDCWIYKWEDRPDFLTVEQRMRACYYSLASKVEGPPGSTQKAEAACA

[3] = target: T2, Rhodopsin kinase GRK7 (Homo sapiens) (UniProt Q8WTQ7); experiment: Inhibition of GRK7 at 1 uM in presence of 10 uM ATP by Select Screen kinase assay relative to untreated control
T2 sequence (whole entry): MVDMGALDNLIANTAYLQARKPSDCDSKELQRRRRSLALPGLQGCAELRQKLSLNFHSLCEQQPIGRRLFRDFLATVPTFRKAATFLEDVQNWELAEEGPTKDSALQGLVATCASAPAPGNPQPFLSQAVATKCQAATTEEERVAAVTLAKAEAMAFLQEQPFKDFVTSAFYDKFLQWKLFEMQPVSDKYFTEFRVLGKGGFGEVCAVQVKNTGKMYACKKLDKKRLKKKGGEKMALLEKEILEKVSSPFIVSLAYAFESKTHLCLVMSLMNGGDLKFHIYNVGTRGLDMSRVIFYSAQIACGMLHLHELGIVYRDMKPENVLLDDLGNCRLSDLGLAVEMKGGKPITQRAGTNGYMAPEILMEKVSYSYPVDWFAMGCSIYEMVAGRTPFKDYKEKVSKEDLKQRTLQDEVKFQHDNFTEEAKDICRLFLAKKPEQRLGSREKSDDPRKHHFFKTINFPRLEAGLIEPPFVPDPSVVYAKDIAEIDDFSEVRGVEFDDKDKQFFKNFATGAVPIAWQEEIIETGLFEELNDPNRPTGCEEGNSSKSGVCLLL
In short: (§2)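 Single-concentration profiling at 1 μM against a panel of 220 purified kinases, run as an outsourced SelectScreen kinase profiling service. Activity is expressed as percent inhibition.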

[4] = target: G protein-coupled receptor kinase 5 (Homo sapiens) (UniProt P34947); experiment: Inhibition of GRK5 at 1 uM in presence of 10 uM ATP by Select Screen kinase assay relative to untreated control; in short: as §2
[5] = target: ALK tyrosine kinase receptor (Homo sapiens) (UniProt Q9UM73); experiment: Inhibition of ALK at 1 uM in presence of 10 uM ATP by Select Screen kinase assay relative to untreated control
In short: (§3)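 Single-point screen at 1 μM against a panel of 220 purified kinases, run by Invitrogen staff as a SelectScreen profiling service. Read-out is percent inhibition of kinase activity.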

[6] = target: Macrophage colony-stimulating factor 1 receptor (Homo sapiens) (UniProt P07333); experiment: Inhibition of CSF1R at 1 uM in presence of 10 uM ATP by Select Screen kinase assay relative to untreated control; in short: as §3
[7] = target: Tyrosine-protein kinase Fer (Homo sapiens) (UniProt P16591); experiment: Inhibition of FER at 1 uM in presence of 10 uM ATP by Select Screen kinase assay relative to untreated control; in short: as §3
[8] = target: Tyrosine-protein kinase Lyn (Homo sapiens) (UniProt P07948); experiment: Inhibition of LYN A at 1 uM in presence of 10 uM ATP by Select Screen kinase assay relative to untreated control; in short: as §2
[9] = target: Receptor tyrosine-protein kinase erbB-2 (Homo sapiens) (UniProt P04626); experiment: Inhibition of ERBB2 at 1 uM in presence of 10 uM ATP by Select Screen kinase assay relative to untreated control; in short: as §3
[10] = target: Casein kinase I isoform gamma-1 (Homo sapiens) (UniProt Q9HCP0); experiment: Inhibition of CSNK1G1 at 1 uM in presence of 10 uM ATP by Select Screen kinase assay relative to untreated control; in short: as §3
[11] = target: Proto-oncogene tyrosine-protein kinase ROS (Homo sapiens) (UniProt P08922); experiment: Inhibition of ROS1 at 1 uM in presence of 10 uM ATP by Select Screen kinase assay relative to untreated control; in short: as §1
[12] = target: Angiopoietin-1 receptor (Homo sapiens) (UniProt Q02763); experiment: Inhibition of TEK at 1 uM in presence of 10 uM ATP by Select Screen kinase assay relative to untreated control; in short: as §1
[13] = target: Tyrosine-protein kinase Srms (Homo sapiens) (UniProt Q9H3Y6); experiment: Inhibition of SRMS at 1 uM in presence of 10 uM ATP by Select Screen kinase assay relative to untreated control; in short: as §1
[14] = target: Tyrosine-protein kinase Fgr (Homo sapiens) (UniProt P09769); experiment: Inhibition of FGR at 1 uM in presence of 10 uM ATP by Select Screen kinase assay relative to untreated control; in short: as §2
[15] = target: Ephrin type-A receptor 4 (Homo sapiens) (UniProt P54764); experiment: Inhibition of EPHA4 at 1 uM in presence of 100 uM ATP by Select Screen kinase assay relative to untreated control; in short: as §3
[16] = target: Serine/threonine-protein kinase Nek6 (Homo sapiens) (UniProt Q9HC98); experiment: Inhibition of NEK6 at 1 uM in presence of 10 uM ATP by Select Screen kinase assay relative to untreated control; in short: as §1
[17] = target: MAP kinase-activated protein kinase 2 (Homo sapiens) (UniProt P49137); experiment: Inhibition of MAPKAPK2 at 1 uM in presence of 10 uM ATP by Select Screen kinase assay relative to untreated control; in short: as §2
[18] = target: RAC-alpha serine/threonine-protein kinase (Homo sapiens, UniProt P31749); experiment: Inhibition of AKT1 at 1 uM in presence of 10 uM ATP by Select Screen kinase assay relative to untreated control; in short: as §3
Chain of RAC-alpha serine/threonine-protein kinase (P31749 whole entry): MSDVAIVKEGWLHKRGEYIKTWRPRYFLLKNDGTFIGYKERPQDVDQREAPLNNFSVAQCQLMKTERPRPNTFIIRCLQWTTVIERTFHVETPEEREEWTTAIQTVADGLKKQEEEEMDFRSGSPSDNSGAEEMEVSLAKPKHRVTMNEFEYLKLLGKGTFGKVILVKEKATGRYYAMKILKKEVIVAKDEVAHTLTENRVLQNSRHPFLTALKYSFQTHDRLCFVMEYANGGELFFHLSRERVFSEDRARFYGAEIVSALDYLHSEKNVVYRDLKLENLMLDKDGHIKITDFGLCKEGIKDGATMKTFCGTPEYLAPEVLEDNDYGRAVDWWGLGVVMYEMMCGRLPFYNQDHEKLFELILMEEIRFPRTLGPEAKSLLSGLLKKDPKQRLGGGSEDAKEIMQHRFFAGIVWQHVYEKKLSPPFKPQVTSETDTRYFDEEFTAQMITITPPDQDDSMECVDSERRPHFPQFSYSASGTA

Chain of Receptor tyrosine-protein kinase erbB-2 (Homo sapiens) (P04626 whole entry, canonical isoform): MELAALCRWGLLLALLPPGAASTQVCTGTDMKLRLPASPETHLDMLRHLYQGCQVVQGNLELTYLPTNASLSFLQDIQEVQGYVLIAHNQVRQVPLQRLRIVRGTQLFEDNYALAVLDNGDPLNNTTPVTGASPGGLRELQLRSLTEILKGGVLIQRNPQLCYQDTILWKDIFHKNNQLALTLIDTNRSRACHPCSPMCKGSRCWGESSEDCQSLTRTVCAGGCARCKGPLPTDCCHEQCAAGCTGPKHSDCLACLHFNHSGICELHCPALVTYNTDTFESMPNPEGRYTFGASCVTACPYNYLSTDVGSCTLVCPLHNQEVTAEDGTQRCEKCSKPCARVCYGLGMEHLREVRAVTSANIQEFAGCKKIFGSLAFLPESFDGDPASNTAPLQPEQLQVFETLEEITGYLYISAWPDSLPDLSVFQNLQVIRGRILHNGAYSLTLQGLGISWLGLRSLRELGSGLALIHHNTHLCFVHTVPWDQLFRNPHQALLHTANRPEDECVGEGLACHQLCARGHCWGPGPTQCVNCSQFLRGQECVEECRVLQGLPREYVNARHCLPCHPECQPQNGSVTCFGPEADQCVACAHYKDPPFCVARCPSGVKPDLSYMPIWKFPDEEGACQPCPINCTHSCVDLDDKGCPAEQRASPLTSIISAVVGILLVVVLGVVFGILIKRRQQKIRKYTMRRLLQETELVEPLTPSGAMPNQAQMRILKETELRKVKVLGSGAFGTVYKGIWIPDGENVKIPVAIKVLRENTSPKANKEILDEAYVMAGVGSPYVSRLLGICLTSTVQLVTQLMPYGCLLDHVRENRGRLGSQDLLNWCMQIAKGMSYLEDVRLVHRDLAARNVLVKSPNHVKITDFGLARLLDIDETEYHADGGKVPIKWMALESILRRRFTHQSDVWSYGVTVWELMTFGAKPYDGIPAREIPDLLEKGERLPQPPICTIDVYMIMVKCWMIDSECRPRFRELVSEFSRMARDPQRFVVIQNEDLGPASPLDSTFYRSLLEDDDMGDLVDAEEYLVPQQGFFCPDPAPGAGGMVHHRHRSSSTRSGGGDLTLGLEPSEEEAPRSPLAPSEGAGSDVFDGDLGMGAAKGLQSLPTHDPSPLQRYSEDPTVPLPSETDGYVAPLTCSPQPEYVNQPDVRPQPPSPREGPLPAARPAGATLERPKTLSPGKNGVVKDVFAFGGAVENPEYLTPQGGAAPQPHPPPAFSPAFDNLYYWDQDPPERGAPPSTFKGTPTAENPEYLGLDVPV
Chain of Tyrosine-protein kinase Lyn (Homo sapiens) (P07948 2-512 limits assumed): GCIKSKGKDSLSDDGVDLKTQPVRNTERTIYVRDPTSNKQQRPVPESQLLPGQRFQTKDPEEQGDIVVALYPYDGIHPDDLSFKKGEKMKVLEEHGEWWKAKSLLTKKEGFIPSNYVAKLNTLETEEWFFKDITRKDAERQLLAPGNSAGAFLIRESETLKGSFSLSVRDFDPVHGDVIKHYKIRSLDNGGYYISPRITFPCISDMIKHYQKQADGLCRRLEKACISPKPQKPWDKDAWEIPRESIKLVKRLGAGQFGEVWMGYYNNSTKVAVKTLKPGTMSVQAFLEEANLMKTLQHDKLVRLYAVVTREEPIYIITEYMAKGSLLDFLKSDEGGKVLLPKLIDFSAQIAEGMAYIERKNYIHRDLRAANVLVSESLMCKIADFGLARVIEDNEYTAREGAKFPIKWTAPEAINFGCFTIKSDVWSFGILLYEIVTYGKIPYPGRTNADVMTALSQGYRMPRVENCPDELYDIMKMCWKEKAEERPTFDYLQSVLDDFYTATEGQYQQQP
Chain of MAP kinase-activated protein kinase 2 (Homo sapiens) (P49137 whole entry, looked up): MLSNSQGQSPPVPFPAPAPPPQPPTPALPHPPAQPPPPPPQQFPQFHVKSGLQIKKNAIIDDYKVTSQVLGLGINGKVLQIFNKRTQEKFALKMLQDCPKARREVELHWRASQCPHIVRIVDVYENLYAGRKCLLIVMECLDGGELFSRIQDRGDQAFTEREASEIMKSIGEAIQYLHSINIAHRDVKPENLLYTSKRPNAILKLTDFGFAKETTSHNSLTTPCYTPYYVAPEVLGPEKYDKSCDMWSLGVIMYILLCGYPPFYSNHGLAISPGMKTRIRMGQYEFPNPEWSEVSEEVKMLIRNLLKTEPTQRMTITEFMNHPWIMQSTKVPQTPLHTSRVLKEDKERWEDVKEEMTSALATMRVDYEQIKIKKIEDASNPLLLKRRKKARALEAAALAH
Chain of Tyrosine-protein kinase Srms (Homo sapiens) (Q9H3Y6 whole entry): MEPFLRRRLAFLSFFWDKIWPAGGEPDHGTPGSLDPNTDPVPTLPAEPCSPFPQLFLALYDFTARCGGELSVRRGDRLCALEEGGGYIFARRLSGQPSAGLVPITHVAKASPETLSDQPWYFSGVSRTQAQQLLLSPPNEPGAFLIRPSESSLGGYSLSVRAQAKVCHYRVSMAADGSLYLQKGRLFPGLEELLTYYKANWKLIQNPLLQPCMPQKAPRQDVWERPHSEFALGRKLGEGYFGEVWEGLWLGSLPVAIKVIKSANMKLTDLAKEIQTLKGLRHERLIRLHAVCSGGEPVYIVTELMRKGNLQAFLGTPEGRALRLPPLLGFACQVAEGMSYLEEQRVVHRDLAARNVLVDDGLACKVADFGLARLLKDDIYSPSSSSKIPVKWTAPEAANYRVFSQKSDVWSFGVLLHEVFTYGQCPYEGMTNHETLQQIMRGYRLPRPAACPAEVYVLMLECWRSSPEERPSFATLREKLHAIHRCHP
Chain of Serine/threonine-protein kinase Nek6 (Homo sapiens) (Q9HC98 whole entry): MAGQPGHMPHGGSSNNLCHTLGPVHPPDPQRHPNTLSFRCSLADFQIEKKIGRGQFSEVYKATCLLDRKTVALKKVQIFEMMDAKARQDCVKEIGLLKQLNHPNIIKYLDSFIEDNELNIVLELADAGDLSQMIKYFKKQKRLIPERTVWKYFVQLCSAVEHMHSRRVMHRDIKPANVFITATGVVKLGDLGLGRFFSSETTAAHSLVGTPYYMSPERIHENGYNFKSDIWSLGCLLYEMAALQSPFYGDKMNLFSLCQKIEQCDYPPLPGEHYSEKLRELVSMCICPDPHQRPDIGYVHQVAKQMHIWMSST
Chain of Angiopoietin-1 receptor (Homo sapiens) (Q02763 whole entry): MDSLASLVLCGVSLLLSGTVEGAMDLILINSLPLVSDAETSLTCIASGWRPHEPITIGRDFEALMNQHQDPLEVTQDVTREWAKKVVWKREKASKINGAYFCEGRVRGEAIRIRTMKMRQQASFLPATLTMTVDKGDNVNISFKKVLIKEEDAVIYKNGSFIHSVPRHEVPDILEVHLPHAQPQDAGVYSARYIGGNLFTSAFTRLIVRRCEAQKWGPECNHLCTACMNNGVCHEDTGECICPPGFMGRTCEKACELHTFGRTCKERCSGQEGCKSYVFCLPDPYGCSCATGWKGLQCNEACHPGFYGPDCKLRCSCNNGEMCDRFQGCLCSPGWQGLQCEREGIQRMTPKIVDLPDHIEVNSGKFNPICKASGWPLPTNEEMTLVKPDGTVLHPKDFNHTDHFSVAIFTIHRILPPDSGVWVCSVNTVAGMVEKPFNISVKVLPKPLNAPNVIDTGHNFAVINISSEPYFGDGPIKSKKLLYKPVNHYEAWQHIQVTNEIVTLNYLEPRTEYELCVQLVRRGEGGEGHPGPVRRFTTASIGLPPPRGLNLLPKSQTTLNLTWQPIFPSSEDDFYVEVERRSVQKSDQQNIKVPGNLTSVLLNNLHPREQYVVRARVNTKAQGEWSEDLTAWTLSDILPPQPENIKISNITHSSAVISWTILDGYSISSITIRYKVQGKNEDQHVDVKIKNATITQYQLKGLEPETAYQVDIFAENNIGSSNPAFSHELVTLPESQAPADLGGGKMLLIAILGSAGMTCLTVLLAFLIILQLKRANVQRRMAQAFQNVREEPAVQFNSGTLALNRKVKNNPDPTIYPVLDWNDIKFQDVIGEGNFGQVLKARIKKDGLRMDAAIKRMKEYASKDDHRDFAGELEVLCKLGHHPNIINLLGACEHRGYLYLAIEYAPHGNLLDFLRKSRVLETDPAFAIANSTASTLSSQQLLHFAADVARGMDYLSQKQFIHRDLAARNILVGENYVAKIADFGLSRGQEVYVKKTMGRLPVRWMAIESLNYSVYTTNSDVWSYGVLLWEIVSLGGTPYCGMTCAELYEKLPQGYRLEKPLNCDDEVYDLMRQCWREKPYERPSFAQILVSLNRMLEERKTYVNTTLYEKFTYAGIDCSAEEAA
Chain of Casein kinase I isoform gamma-1 (Homo sapiens) (Q9HCP0 whole entry, looked up, canonical isoform): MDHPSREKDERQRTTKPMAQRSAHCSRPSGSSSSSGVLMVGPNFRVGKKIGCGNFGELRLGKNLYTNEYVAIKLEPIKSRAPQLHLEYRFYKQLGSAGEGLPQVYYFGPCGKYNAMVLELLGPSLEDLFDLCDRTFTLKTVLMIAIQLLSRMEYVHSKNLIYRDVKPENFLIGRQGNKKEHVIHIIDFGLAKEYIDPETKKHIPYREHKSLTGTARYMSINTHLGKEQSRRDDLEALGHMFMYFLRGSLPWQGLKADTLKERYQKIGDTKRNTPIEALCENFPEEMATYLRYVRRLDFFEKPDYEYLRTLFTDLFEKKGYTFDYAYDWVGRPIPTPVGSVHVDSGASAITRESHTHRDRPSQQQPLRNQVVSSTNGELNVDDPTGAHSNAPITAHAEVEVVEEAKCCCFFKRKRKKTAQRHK

SMILES	inhibition [1]	inhibition [2]	inhibition [3]	inhibition [4]	inhibition [5]	inhibition [6]	inhibition [7]	inhibition [8]	inhibition [9]	inhibition [10]	inhibition [11]	inhibition [12]	inhibition [13]	inhibition [14]	inhibition [15]	inhibition [16]	inhibition [17]	inhibition [18]
Cc1n[nH]c2ccc(-c3cncc(OC[C@@H](N)Cc4c[nH]c5ccccc45)c3)cc12	0%	11%	102%	46%	17%	5%	14%	8%	-6%	62%	17%	-1%	-1%	36%	-4%	3%	3%	100%
O=C(NCCCNc1nc(Nc2cccc(NC(=O)N3CCCC3)c2)ncc1I)c1cccs1	84%	24%	17%	7%	9%	44%	38%	27%	10%	10%	5%	11%	10%	29%	11%	9%	2%	7%
COc1ccccc1N1CCN(c2ncnc3[nH]nc(Br)c23)CC1	12%	4%	34%	7%	10%	26%	28%	13%	8%	11%	21%	12%	7%	8%	9%	10%	-5%	16%

From ChEMBL document CHEMBL1250448, “Inhibitor hijacking of Akt activation” (Nat Chem Biol, 2009)
